# From PubChem BioAssay
# CD11b adhes enh: CD11b/CD18-fibrinogen binding enhancement. AID 1499. 93,000 tested, 0.07% active. activation, % at 10 µM. K562 CD11b/CD18 adhesion to fibrinogen, ATPlite luminescence. P05107+P11215;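 active means 10 µM primary screen giving 50% or more activity, confirmed by 40% or more on retest at that dose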
# Target sequence (P05107 whole entry, looked up, other chains not shown): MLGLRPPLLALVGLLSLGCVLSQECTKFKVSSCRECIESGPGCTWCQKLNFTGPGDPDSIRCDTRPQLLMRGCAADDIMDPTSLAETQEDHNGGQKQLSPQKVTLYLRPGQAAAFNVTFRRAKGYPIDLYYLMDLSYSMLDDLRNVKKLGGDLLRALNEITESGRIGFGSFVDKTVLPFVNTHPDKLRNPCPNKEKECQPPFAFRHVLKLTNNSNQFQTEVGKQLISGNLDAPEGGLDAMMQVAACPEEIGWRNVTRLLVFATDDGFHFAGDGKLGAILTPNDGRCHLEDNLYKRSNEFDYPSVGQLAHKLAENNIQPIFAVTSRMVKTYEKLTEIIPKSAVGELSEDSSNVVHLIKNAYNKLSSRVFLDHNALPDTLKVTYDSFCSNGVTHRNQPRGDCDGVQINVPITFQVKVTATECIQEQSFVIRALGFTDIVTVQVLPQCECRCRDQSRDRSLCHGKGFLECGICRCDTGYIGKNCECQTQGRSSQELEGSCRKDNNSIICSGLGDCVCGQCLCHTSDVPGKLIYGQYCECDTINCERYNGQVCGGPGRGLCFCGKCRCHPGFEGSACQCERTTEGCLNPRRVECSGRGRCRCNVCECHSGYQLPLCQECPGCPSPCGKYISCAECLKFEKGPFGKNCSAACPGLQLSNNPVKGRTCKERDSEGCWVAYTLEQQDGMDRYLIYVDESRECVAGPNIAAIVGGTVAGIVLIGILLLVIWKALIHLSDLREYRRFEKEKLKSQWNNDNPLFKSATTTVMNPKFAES
# E coli WT exp: E. coli BW25113 growth inhibition, expanded screen; OD600 absorbance; growth inhibition, % at 100 µM; 98,000 tested, 0.15% active; AID 710;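 active means growth inhibition above about 50% at one test dose, limit read from the data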;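 further: growth measured after 20 h incubation at 37 °C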
# CD11b adhes inh: blocks human CD11b/CD18 adhesion to fibrinogen | P05107+P11215 | K562 CD11b/CD18 adhesion to fibrinogen, ATPlite luminescence; Mn2+ added to activate the integrin | AID 1497 | 93,000 tested, 0.54% active | inhibition, % at 10 µM;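 active means primary inhibition of 50% or more at 10 µM, then 40% or more on retest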
# Ecoli tolC: growth inhibitors of E. coli BW25113 tolC mutant. OD615. growth inhibition, % at 10 µM (by protocol). 65,000 tested, 2.2% active;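 active means growth inhibition at or above a cutoff equal to the mean over every tested compound plus 3 SD, cut at about 60% in these data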;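 further: growth measured after 20 h incubation at 37 °C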
#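 Test system: E. coli BW25113 ΔtolC::kan bacteria; incubation: 37 °C, 20 h exposure; medium: LB broth supplemented with 50 µg/mL kanamycin; read-out basis: percent growth inhibition; signal: A615 absorbance measurement; compound: 10 µM final, single dose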
# Pyk2 oligo antag: Pyk2 (human) oligomerization antagonism; Q14289; Q293 cells, Pyk2 FERM NanoBiT luminescence; active compounds read low; z-score (the deposit names both 25 µM and 10 µM); 99,000 tested, 0.83% active;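 active means Z-score of -3 or lower, scaled per plate to the spread of control and sample wells; inactive means z-score above -3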;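 further: negative z-score means lost luminescence so less FERM oligomerization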
# Starred values were filed as active, the others as inactive; / = no result shown. Shown are actives, neighbours in structure and some others; about 2.3% of the full set was active somewhere.
SMILES,CD11b adhes enh,E coli WT exp,CD11b adhes inh,Ecoli tolC,Pyk2 oligo antag
COc1ccc(-n2cc(C(=O)c3cc4ccccc4oc3=O)c(C(C)=O)n2)cc1,-2,-4,9,/,0.11
COc1ccccc1C(=O)NCC(=O)OCC(=O)c1ccc2c(c1)-c1ccccc1C2,-1,/,-5,/,/
COc1ccc(CNC(=O)c2cc(-c3ccccc3OC)on2)cc1,0,-2,0,69*,-2.2
COC(=O)c1nn(-c2ccccc2)c(=O)cc1Oc1ccccc1,3,4,-6,/,0.17
O=C(Nc1cccc(C(F)(F)F)c1)N1CCC(c2nc(-c3ccc(F)cc3)no2)CC1,/,-1,/,89*,-1.1
O=C(O)CCCCCn1c(O)c(C=C2N=c3ccccc3=N2)sc1=S,0,/,69*,/,/
Cc1c(C(=O)OCCOc2ccccc2)[nH]c2c1C(=O)CCC2,-1,-8,25,63*,0.29
Cc1cc(OCC(=O)OCC(=O)Nc2cc(C(F)(F)F)ccc2N2CCOCC2)ccc1Cl,1,/,8,/,/
COc1ccc(-c2[nH]ncc2-c2cnc(C)s2)c(O)c1,0,7,3,1,0.99
O=S(=O)(Nc1ccc(-c2nc3ccccc3o2)cc1)c1ccccc1,2,0,15,93*,-3.5*
Cc1ccc(Cl)cc1N1CCN(C(=O)c2cn(C)c(=O)c3c2c2ccccc2n3C)CC1,0,-6,35,52,-0.27
COc1ccc(OCCNS(=O)(=O)c2ccc3oc4ccccc4c3c2)cc1,1,-7,-1,/,-0.67
COc1ccc(N2C(=O)c3ccccc3NC2c2ccc(OC)c(CSc3ccccn3)c2)cc1 (stereo unspecified),/,-5,/,/,-3.2*
CCOc1ccc(CSC2=NCCN2)cc1Cl,/,8,/,-11,-1.4
CC(C)(C)c1ccc(-c2csc(NNC3=NCCCCC3)n2)cc1,-5,-1,89*,/,-0.32
CCOC(=O)c1cc(C(C)(C)C)oc1CNC(=O)c1c(C)oc2c1CCCC2,/,/,/,/,-0.52
Cc1onc(-c2ccccc2Cl)c1C(=O)N1CCc2ccccc21,-2,4,-2,13,-1.1
Cn1c(=O)oc2cc(S(=O)(=O)N3CCCC(C(=O)N4CC=C(c5ccccc5)CC4)C3)ccc21 (stereo unspecified),-3,-4,61*,4,/
Oc1c(CN2CCCCC2)cc(COCc2ccccc2)c2cccnc12,-1,30,-2,100*,0.22
COc1ccccc1OCCSc1nnnn1-c1ccc(C)cc1,5,4,-8,65*,/
Cc1ccc(Cn2ccc(-c3cnc(-c4ccccc4)s3)n2)cc1,0,-15,-29,/,-1.1
COc1ccc(C2C(C(C)=O)=C(O)C(=O)N2CCc2ccccc2)c(OC)c1 (stereo unspecified),1,0,-4,9,0.91
CC(C)(C)c1ccc(-c2nnc(SCCC#N)n2C2CCCC2)cc1,-3,-10,26,61*,-0.64
CCCc1ccc(-c2cc(C(=O)NN3CCOCC3)c3ccccc3n2)cc1,-1,-7,7,/,-0.9
O=C(Nc1nnc(-c2ccc(Cl)cc2)o1)NC1CCCCC1,15,-6,3,/,-0.02
SMILES,CD11b adhes enh,E coli WT exp,CD11b adhes inh,Ecoli tolC,Pyk2 oligo antag
c1cncc(-c2nnc(C3CCCCC3)o2)c1,0,3,-7,-12,0.32
CCOC(=O)CSc1nc2c(sc(=S)n2-c2ccccc2OC)c(=O)n1Cc1ccco1,0,-14,1,/,-0.4
Cc1ccc(/C(=N\O)c2oc3c(C)c4oc(=O)cc(C)c4cc3c2C)cc1,/,/,/,/,-2.6
N#Cc1nc(COc2ccc(Br)cc2)oc1NCCCn1ccnc1,3,38,-13,97*,0.85
O=C1c2sc3nc4ccccc4n3c2C(=O)N1c1ccccc1Cl,-3,-4,2,18,0.86
CC(C)(C)n1nnnc1C(c1cccs1)N1CCCc2ccccc21 (stereo unspecified),6,-3,-3,82*,0.29
CC(=O)Nc1cc(OC(C)=O)c2nonc2c1OC(C)=O,-5,/,59*,-21,-0.26
O=C(CSc1nc2ccccc2s1)Nc1cc(S(=O)(=O)N2CCOCC2)ccc1O,8,/,44,/,/
COc1cc(-c2nc(Cc3ccccc3Cl)no2)cc(OC)c1OC,2,-1,17,67*,-0.99
O=C(NCc1ccc(F)cc1)c1cc(-c2ccco2)on1,7,0,-2,-9,-0.84
COc1ccc(-c2cc(C(=O)N3CCCc4ccccc43)no2)cc1,-2,-17,3,63*,-1.5
COc1cc(/C=C/C(=O)c2c(O)ccc3c(C)cc(=O)oc23)ccc1O,-1,4,-2,/,-3*
Cc1sc2ncnc(N3CCC(C)CC3)c2c1C,/,/,/,/,0.96
CCc1ccc(/C=C/C(=O)c2cc(Br)ccc(=O)c2O)cc1,-6,18,74*,/,-1.1
O=C(NC1CC1)c1cccc(Nc2ccc(-c3ccc4c(c3)OCCO4)nn2)c1,0,-12,24,27,-3.4*
C=CCOC(=O)C1=C(C)NC(C)=C(C(=O)OCC=C)C1c1ccc(O)cc1,5,/,-1,25,-3.5*
Cc1cccc(C(=O)NNC2=C(C(=O)C(F)(F)F)CCC2)c1O,-7,5,96*,/,0.36
CC1CCC(NCc2ccco2)CC1 (stereo unspecified),4,-2,9,/,0.03
Cc1ccccc1NC(=O)CSc1nc2ccccc2o1,2,-5,1,/,0.79
Cc1ccc2c(c1)N(CC(=O)NCCc1c[nH]c3ccccc13)C(=O)CO2,-5,-9,-4,20,-0.72
COc1ccc2nc(NC(=O)CSc3nnnn3C3CCCCC3)sc2c1,5,7,10,69*,1.5
CCCc1[nH]n(-c2nc3ccccc3s2)c(=O)c1C=NCC(C)C,-5,8,14,/,-0.76
COc1ccccc1OCCCCCc1c(C)n[nH]c1C,-8,8,62*,34,-0.18
O=C(Nc1ccc(Cl)cc1)N1CCC(c2nc(-c3cccs3)no2)CC1,0,-4,/,100*,-0.55
CC(OC(=O)c1cccs1)C(=O)NCC1CCCO1 (stereo unspecified),-4,2,/,-15,0.32
O=C1Nc2ccc(F)cc2C12SCCS2,-1,8,17,/,-0.24
COc1ccc(OC)c(NC(=O)CSc2ncnc3c2cnn3-c2ccccc2Cl)c1,/,/,/,/,-2.3
COc1ccc(Cc2nc(C(=O)Nc3ccc(Cl)cc3)cs2)cc1,-8,-13,97,/,1.6
Cc1c(/C=N/n2cnnc2)c2ccccc2n1C,4,-3,-54,-2,0.3
